Results as given in ChEMBL document CHEMBL2417516, “Metallo-β-lactamase inhibitory activity of 3-alkyloxy and 3-amino phthalic acid derivatives and their combination effect with carbapenem” (Bioorg Med Chem, 2013).
Converted amounts (≈) assume the structure as drawn. The source made the active and inactive calls. The rule behind the calls is not given here.

What was measured:
[1] = tested on: Pseudomonas aeruginosa; assay: Antibacterial activity against Pseudomonas aeruginosa PAO1 pMS363 by microbroth dilution method; assay type: functional
Outline: (§1)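 MIC determined by broth microdilution following CLSI guidance, with Mueller–Hinton II broth as the test medium.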

[2] = tested on: Pseudomonas aeruginosa; assay: Antibacterial activity against mexAB-deleted Pseudomonas aeruginosa KG5002/pMS363 by microbroth dilution method; assay type: functional; outline: as §1
[3] = biological target: Metallo beta-lactamase (Pseudomonas aeruginosa, UniProt Q6TUJ4); assay: Inhibition of carbapenems-resistant Pseudomonas aeruginosa MSC15369 metallo-beta-lactamase IMP1 expressed in Escherichia coli DH5[alpha] using nitrocefin as substrate after 20 mins by spectrophotometry
Outline: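 IMP-1 was expressed in E. coli DH5 with 0.5 mM IPTG induction for 3 h at room temperature, and the soluble enzyme was purified from cell extracts on Ni-NTA. Inhibitors were incubated with 1.0 nM IMP-1 for 20 min at room temperature, and IC50 values were determined.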

[4] = tested on: Pseudomonas aeruginosa; assay: Antibacterial activity against Pseudomonas aeruginosa PAO1 pMS363 at 50 ug/ml by microbroth dilution method in presence of biapenem; assay type: functional, organism-based
[5] = tested on: Pseudomonas aeruginosa; assay: Antibacterial activity against mexAB-deleted Pseudomonas aeruginosa KG5002/pMS363 at 50 ug/ml by microbroth dilution method in presence of biapenem; assay type: functional, organism-based
[6] = tested on: Pseudomonas aeruginosa; assay: Antibacterial activity against Pseudomonas aeruginosa clinical isolates producing IMP-1 by microbroth dilution method in presence of ceftazidime; assay type: functional, organism-based
Outline: (§2)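 Minimum inhibitory concentrations were determined by broth microdilution following CLSI guidance, with Mueller–Hinton II broth as the test medium.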

[7] = tested on: Pseudomonas aeruginosa; assay: Antibacterial activity against Pseudomonas aeruginosa clinical isolates producing IMP-1 by microbroth dilution method in presence of meropenem; assay type: functional, organism-based; outline: as §2
[8] = tested on: Pseudomonas aeruginosa; assay: Antibacterial activity against Pseudomonas aeruginosa clinical isolates producing IMP-1 by microbroth dilution method in presence of biapenem; assay type: functional, organism-based; outline: as §2

Chain of Metallo beta-lactamase (Q6TUJ4 whole entry): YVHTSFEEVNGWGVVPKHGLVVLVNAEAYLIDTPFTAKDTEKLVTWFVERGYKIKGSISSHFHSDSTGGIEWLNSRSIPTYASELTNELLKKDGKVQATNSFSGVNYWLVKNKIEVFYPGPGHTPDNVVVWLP

## C[C@@H](O)[C@H]1C(=O)N2C(C(=O)[O-])=C(SC3Cn4cnc[n+]4C3)[C@H](C)[C@H]12 (stereo not given in full) [BIAPENEM]
[1]
  MIC: 64 µg/mL (≈ 183 µM)
[2]
  MIC: 64 µg/mL (≈ 183 µM)

## O=C(O)c1cccc(OCc2ccccc2)c1C(=O)O
[3]
  IC50: 7.4 µM

## O=C(O)c1cccc(N2CCCC(CO)C2)c1C(=O)O (stereo not given)
[4]
  Activity: Active
[5]
  Activity: Active
[3]
  IC50: 2.1 µM

## Nc1cccc(C(=O)O)c1C(=O)O
[3]
  IC50: 300 µM

## CCCCOc1cccc(C(=O)O)c1C(=O)O
[3]
  IC50: 5.1 µM

## O=C(O)c1cccc(-c2ccc(O)cc2)c1C(=O)O
[3]
  IC50: 1.55 µM

## CN(C)c1cccc(C(=O)O)c1C(=O)O
[4]
  Activity: Active
[5]
  Activity: Active
[3]
  IC50: 94.5 µM

## O=C(O)c1cccc(OCCCO)c1C(=O)O
[4]
  Activity: Active
[5]
  Activity: Active
[3]
  IC50: 21.4 µM

## O=C(O)c1cccc(N2CCCCC2)c1C(=O)O
[4]
  Activity: Active
[5]
  Activity: Active
[3]
  IC50: 10.8 µM

## O=C(O)c1cccc(N2CCC(CCO)CC2)c1C(=O)O
[4]
  Activity: Active
[5]
  Activity: Active
[3]
  IC50: 25.6 µM

## COc1cccc(C(=O)O)c1C(=O)O
[3]
  IC50: 142 µM

## O=C(O)c1cccc(N2CCCC2)c1C(=O)O
[4]
  Activity: Active
[5]
  Activity: Active
[3]
  IC50: 2.8 µM

## O=C(O)c1cccc(OCCCC2CCCCC2)c1C(=O)O
[4]
  Activity: inactive
[3]
  IC50: 2 µM

## CCCCNc1cccc(C(=O)O)c1C(=O)O
[3]
  IC50: 13.1 µM

## COC1CCN(c2cccc(C(=O)O)c2C(=O)O)CC1
[4]
  Activity: Active
[5]
  Activity: Active
[3]
  IC50: 3.7 µM

## O=C(O)c1cccc(OCCCc2ccccc2)c1C(=O)O
[4]
  Activity: inactive
[5]
  Activity: Active
[3]
  IC50: 1.7 µM

## O=C(O)CCCCOc1cccc(C(=O)O)c1C(=O)O
[4]
  Activity: Active
[3]
  IC50: 18.8 µM

## O=C(O)c1cccc(N2CCC(O)(c3ccccc3)CC2)c1C(=O)O
[4]
  Activity: Active
[5]
  Activity: Active
[3]
  IC50: 2.3 µM

## O=C(O)c1cccc(OCCO)c1C(=O)O
[4]
  Activity: Active
[5]
  Activity: Active
[3]
  IC50: 47.8 µM

## O=C(O)c1cccc(N2CCCC(O)C2)c1C(=O)O (stereo not given)
[4]
  Activity: Active
[5]
  Activity: Active
[3]
  IC50: 2.7 µM

## O=C(O)c1cccc(N2CCC(CO)CC2)c1C(=O)O
[4]
  Activity: Active
[5]
  Activity: Active
[3]
  IC50: 2.6 µM

## O=C(O)c1cccc(O)c1C(=O)O
[3]
  IC50: > 300 µM

## O=C(O)c1cccc(N2CCC(O)CC2)c1C(=O)O
[6]
  Activity: Dose-dependent effect
[7]
  Activity: Dose-dependent effect
[8]
  Activity: Dose-dependent effect
[4]
  Activity: Active
[5]
  Activity: Active
[3]
  IC50: 2.7 µM
